Results on 2 compounds are retold here after ChEMBL document CHEMBL4602711, “Catching a Moving Target: Comparative Modeling of Flaviviral NS2B-NS3 Reveals Small Molecule Zika Protease Inhibitors” (ACS Med Chem Lett, 2020).

pKi: −log10 of the molar value. The source made the active and inactive calls.

Test [1] concerns the target Genome polyprotein (West Nile virus) (UniProt P06935). In words: Inhibition of C-terminal His6-tagged West Nile virus NS2B (52 to 96 residues)-G4SG4-NS3 (1 to 184 residues) expressed in Escherichia coli BL21(DE3) cells at <50 uM using Boc-Gly-Lys-Arg-AMC33 as substrate measured for 600 secs by fluorescence based assay.
Test [2] is described as follows: Inhibition of N-terminal His6-tagged DENV2 NS2B-NS3 protease using Boc-Gly-Lys-Arg-AMC33 as substrate measured for 600 secs by fluorescence based assay. Details: species or system dengue virus type 2. In short, it runs like this:
(§1)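 Ki values were obtained by fluorescence-based protease assays, only for ligands below the 50 μM inhibition cutoff. The commercially available racemic mixtures were tested.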

For test [3], the target named is Nonstructural protein 3 (Zika virus) (UniProt A0A024AXB9). Briefly: Inhibition of Zika virus NS2B-NS3 protease at <50 uM using Bz-Nle-Lys-Lys-Arg-AMC as substrate preincubated for 10 mins followed by substrate addition and measured for 70 secs by fluorophotometric analysis.
Test [4] deals with Genome polyprotein (West Nile virus, UniProt P06935). Briefly: Inhibition of C-terminal His6-tagged West Nile virus NS2B (52 to 96 residues)-G4SG4-NS3 (1 to 184 residues) expressed in Escherichia coli BL21(DE3) cells using Boc-Gly-Lys-Arg-AMC33 as substrate measured for 600 secs by fluorescence based assay. In short, it runs like this:
as §1

Test [5] deals with Nonstructural protein 3 (Zika virus, UniProt A0A024AXB9). In words: Inhibition of Zika virus NS2B-NS3 protease using Bz-Nle-Lys-Lys-Arg-AMC as substrate preincubated for 10 mins followed by substrate addition and measured for 70 secs by fluorophotometric analysis. In short, it runs like this: as §1
Test [6] concerns dengue virus type 2. In words: Inhibition of N-terminal His6-tagged DENV2 NS2B-NS3 protease at<50 uM using Boc-Gly-Lys-Arg-AMC33 as substrate measured for 600 secs by fluorescence based assay.

Chain of Genome polyprotein (West Nile virus) (P06935 whole entry, the tested form may be a part): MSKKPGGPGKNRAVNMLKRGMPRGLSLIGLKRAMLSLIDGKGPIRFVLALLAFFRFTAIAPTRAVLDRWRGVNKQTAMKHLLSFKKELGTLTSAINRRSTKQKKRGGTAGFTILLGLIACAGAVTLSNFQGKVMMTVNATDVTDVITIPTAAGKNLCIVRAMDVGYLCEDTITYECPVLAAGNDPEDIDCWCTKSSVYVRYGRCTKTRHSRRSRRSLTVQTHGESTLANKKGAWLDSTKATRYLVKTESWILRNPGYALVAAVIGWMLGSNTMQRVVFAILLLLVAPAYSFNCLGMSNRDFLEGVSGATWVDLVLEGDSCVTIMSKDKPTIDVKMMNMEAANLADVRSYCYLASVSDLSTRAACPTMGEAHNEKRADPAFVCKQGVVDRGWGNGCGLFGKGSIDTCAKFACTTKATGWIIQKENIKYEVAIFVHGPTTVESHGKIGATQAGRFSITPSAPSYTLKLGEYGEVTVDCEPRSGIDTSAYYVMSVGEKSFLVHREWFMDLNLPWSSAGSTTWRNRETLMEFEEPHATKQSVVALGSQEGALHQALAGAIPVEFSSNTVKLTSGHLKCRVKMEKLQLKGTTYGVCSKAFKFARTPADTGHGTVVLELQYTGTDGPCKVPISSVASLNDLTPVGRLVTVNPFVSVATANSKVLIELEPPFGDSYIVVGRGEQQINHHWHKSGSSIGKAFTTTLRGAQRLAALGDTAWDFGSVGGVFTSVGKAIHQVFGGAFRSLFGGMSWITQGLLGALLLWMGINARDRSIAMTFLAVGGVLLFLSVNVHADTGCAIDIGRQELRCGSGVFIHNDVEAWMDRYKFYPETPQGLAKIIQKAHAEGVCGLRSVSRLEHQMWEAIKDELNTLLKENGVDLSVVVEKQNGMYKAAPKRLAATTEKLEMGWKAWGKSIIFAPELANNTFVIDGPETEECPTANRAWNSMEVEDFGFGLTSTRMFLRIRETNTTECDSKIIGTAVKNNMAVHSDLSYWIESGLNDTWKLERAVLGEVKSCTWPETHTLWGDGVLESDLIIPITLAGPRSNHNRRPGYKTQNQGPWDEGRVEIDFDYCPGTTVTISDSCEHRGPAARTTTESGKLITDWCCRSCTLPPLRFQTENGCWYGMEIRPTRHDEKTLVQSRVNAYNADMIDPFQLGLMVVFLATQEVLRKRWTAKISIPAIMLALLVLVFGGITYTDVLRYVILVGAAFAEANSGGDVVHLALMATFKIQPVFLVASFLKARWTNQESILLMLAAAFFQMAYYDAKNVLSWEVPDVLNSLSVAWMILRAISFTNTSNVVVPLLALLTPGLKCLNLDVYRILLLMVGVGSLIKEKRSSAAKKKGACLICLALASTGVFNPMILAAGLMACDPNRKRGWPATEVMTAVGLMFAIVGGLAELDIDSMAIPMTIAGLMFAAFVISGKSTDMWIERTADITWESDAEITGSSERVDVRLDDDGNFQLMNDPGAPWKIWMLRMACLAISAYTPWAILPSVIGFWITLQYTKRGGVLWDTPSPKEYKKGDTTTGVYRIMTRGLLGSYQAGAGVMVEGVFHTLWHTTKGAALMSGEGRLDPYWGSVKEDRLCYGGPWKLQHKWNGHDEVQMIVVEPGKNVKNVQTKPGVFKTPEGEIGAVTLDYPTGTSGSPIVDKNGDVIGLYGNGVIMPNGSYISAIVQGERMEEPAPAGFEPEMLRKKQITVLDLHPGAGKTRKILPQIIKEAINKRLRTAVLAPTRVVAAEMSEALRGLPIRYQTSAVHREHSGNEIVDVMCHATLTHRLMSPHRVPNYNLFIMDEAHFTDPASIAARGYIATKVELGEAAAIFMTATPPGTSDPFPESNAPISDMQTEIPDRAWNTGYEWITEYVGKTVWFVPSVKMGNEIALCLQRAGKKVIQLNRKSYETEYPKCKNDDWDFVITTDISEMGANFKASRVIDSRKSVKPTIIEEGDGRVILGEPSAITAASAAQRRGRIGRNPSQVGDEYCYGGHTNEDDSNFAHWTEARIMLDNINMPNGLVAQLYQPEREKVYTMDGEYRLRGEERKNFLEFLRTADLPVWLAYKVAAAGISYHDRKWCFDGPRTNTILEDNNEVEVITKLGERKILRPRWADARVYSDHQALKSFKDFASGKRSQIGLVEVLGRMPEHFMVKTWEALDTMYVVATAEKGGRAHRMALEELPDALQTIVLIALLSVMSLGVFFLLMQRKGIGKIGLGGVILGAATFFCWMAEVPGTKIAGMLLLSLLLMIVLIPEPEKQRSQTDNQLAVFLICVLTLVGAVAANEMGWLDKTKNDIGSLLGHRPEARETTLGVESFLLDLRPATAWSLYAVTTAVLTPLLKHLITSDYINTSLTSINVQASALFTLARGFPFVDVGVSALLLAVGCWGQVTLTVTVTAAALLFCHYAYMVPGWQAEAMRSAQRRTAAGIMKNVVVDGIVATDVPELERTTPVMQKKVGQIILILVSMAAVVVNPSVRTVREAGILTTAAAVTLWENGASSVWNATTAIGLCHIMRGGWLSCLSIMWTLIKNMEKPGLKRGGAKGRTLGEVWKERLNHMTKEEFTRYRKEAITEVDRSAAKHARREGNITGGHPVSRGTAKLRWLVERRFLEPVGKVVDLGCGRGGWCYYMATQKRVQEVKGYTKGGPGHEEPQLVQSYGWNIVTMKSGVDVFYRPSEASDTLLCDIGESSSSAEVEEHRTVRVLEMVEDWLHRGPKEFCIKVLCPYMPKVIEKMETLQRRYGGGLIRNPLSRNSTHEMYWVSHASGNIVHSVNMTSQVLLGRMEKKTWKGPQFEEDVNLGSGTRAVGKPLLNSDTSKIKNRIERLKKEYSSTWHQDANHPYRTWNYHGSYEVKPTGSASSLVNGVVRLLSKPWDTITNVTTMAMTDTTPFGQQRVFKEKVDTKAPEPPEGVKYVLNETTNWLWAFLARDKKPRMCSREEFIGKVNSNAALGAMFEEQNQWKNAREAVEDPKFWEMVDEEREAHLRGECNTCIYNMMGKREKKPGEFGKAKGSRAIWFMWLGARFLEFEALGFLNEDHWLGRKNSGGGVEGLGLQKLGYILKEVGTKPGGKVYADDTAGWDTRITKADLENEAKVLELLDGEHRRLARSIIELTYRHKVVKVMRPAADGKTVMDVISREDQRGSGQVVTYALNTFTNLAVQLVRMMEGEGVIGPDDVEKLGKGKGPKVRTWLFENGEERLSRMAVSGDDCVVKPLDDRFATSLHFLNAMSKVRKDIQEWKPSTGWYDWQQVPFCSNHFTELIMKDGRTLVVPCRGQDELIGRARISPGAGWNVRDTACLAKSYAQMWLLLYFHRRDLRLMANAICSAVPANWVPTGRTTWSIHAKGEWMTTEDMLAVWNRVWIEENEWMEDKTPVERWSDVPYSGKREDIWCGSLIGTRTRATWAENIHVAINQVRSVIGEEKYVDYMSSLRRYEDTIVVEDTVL
Chain of Nonstructural protein 3 (A0A024AXB9 whole entry): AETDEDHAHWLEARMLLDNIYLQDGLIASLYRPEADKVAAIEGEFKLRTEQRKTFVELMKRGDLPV
Chain of Nonstructural protein 3 (Zika virus) (A0A024AXB9 as listed by the source): as the sequence (A0A024AXB9 whole entry) above
Chain of Genome polyprotein (P06935 1371-1501 limits assumed): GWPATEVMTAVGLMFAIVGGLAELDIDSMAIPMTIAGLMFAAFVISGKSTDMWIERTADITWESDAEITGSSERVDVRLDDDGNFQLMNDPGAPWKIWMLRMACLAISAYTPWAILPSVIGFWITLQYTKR
Chain of Genome polyprotein (P06935 1502-2120 limits assumed): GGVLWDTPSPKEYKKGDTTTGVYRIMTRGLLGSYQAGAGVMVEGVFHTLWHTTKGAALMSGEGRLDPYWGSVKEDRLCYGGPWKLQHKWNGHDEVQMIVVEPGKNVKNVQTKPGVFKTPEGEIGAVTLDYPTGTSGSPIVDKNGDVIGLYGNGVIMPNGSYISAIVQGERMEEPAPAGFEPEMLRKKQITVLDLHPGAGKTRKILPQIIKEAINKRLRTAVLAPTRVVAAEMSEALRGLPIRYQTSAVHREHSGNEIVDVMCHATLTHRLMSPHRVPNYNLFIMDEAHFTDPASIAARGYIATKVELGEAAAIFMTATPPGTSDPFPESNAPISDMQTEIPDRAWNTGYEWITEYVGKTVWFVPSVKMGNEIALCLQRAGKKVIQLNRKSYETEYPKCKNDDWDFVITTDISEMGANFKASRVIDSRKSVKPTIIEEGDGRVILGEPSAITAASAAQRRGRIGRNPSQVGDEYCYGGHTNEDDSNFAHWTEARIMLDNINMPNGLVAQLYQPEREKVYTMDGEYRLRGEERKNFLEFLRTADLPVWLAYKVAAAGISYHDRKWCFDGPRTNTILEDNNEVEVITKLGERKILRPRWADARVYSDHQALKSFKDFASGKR

The pKi is the negative decadic logarithm of the Ki, by convention in mol/L. Higher therefore signals a low Ki. Regarding `Cc1ccc(C(=O)NCC(O)CN2CCCC2)cc1OCCN` (stereo not given), the inhibition entry in test [1], in test [3] and in test [6] was “Active” throughout. Besides, the figures for the negative logarithm of the Ki (pKi) in test [2], in test [4] and in test [5] were 7.05, 4.59 and 5.64, respectively.
Turning to `COc1cc(CN2CC(O)C2)ccc1OCC(O)CN1CCC(O)CC1` (stereo not given), the inhibition entry in test [1] and in test [3] was “Active” in each case. The negative logarithm of the Ki (pKi) in test [4] is 5.13; in test [5], 4.94.
